Consider 14 molecules from ChEMBL document CHEMBL1138668, “Structural studies on bioactive compounds. 39. Biological consequences of the structural modification of DHFR-inhibitory 2,4-diamino-6-(4-substituted benzylamino-3-nitrophenyl)-6-ethylpyrimidines ('benzoprims')” (J Med Chem, 2004).

The test system of assay [1] is HT-29. As to the kind of experiment: Growth inhibitory activity against human HT-29 cell line in presence of Hypoxanthine thymidine(HT). It is filed as functional. In a few lines: (§1)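 Same 4-day MTT growth assay in HCT-116 or HT29 cells, with hypoxanthine 100 µM and thymidine 20 µM (final) added together with the drug. Hypoxanthine stock was in 10 mM NaOH and thymidine in water. Readout was A550 against a time-zero plate. GI50 is the mean of three experiments.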

Assay [2] has as its system HCT-116. As to the kind of experiment: Growth inhibitory activity against human HCT116 cell line in presence of Hypoxanthine thymidine(HT). It is filed as functional. In a few lines:
as §1

The test system of assay [3] is HT-29. As to the kind of experiment: Growth inhibitory activity against human HT-29 cell line. It is filed as functional. Summed up:
(§2)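 HCT-116 or HT29 colon cells in RPMI 1640 with L-glutamine and 10% heat-inactivated FBS, 37 °C, 5% CO2. Cells were plated at densities suited to the growth rate and allowed to attach 4–24 h. Drug from 10 mM DMSO stocks was then added and cells incubated 4 days. MTT readout: 4 h with MTT, formazan dissolved in DMSO:glycine buffer (4:1), A550. A time-zero plate gave the starting density. Values are GI50, mean of three experiments.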

Assay [4] has as its system HCT-116. As to the kind of experiment: Growth inhibitory activity against human HCT116 cell line. The format is functional. Summed up:
as §2

The target of assay [5] is T1, Dihydrofolate reductase (Rattus norvegicus, UniProt Q920D2).
T1 sequence (Q920D2 whole entry): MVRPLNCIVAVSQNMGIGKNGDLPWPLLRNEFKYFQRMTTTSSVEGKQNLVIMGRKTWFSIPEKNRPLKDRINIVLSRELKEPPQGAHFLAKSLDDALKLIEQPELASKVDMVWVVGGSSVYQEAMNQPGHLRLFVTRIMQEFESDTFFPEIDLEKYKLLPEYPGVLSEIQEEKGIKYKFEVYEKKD
As to the kind of experiment: Inhibitory activity against rat liver Dihydrofolate reductase. The note with it: read-out: I50.

Bounds are passed on as bounds.

Broadly, the GI50 is the concentration at which growth is held to half of that of the control. Turning to `Nc1ncc(-c2ccc(Cl)c([N+](=O)[O-])c2)cn1`, the GI50 in assay [1], in assay [2], in assay [3] and in assay [4] was greater than 50 µM in each case.
As to `CN(Cc1ccccc1)c1ccc(-c2cnc(N)nc2)cc1[N+](=O)[O-]`, the GI50 in assay [1] is 17 µM; in assay [2], greater than 50 µM; in assay [3], 14 µM; in assay [4], greater than 50 µM.
In the case of `Nc1ncc(-c2ccc(NCc3ccc(F)cc3)c([N+](=O)[O-])c2)cn1`, the GI50 turned out to be 38 µM in assay [1], 47 µM in assay [2], 41 µM in assay [3] and 48 µM in assay [4].
On the same counts, the results for `CCc1nc(N)nc(N)c1-c1ccc2[nH]c(-c3ccc(Cl)cc3)[n+]([O-])c2c1` are greater than 50 µM, 9 µM, greater than 50 µM and 9 µM.
In the case of `Nc1nc(N)c2[nH]c(Cc3ccc(Cl)c(Cl)c3)nc2n1`, the IC50 in assay [5] turned out to be 252 µM.
As for `CCc1nc(N)nc(N)c1-c1ccc2nn(-c3ccccc3)[n+]([O-])c2c1`, the IC50 in assay [5] is 2.7 µM.
With `CCc1nc(N)nc(N)c1-c1ccc(NCc2ccc(Cl)c(Cl)c2)c([N+](=O)[O-])c1`, in assay [5], the IC50 was determined as 0.008 µM.
`CCc1nc(N)nc(N)c1-c1ccc(NCc2ccccc2OC)c([N+](=O)[O-])c1`: the GI50 in assay [1] stood at 11.6 µM; in assay [2] it was 7.5 µM; in assay [3] it was 1.5 µM; in assay [4], 0.08 µM.
Regarding `Nc1ncc(-c2ccc(NCc3ccc(Cl)cc3)c([N+](=O)[O-])c2)cn1`, the GI50 was determined as 25 µM in assay [1], 5 µM in assay [2], 17 µM in assay [3] and 3 µM in assay [4].
On the same counts, the results for `CCc1nc(N)nc(N)c1-c1ccc2[nH]c(-c3ccc(F)cc3)[n+]([O-])c2c1` are 39 µM, 22 µM, 46 µM and 17 µM.
On the same counts, the results for `CCc1nc(N)nc(N)c1-c1ccc(N(C)Cc2ccccc2)c([N+](=O)[O-])c1` are 9.2 µM, 7.4 µM, 0.48 µM and 0.08 µM.
As to `CCc1nc(N)nc(N)c1-c1ccc(Cl)c([N+](=O)[O-])c1`, the GI50 in assay [1] came to 40 µM; in assay [2], 38 µM; in assay [3], 3.8 µM; in assay [4], 0.25 µM.
The corresponding values for `CN(Cc1cnc2nc(N)nc(N)c2n1)c1ccc(C(=O)N[C@@H](CCC(=O)O)C(=O)O)cc1` [METHOTREXATE] are greater than 50 µM, greater than 50 µM, 0.07 µM and 0.01 µM.
`COc1cc(NCc2ccc3nc(N)nc(N)c3c2C)cc(OC)c1OC` [TRIMETREXATE]: the GI50 in assay [1] was 21 µM; in assay [2], 19 µM; in assay [3], 0.01 µM; in assay [4] it was 0.01 µM.
